Reference: ChEMBL document CHEMBL1255352, “Polyclonal population structure of Streptococcus pneumoniae isolates in Spain carrying mef and mef plus erm(B)” (2008)
In brackets after ≈: the same amount, converted by molar mass.

Key:
Streptococcus pneumoniae [1] = assay: Antibacterial activity against mef and erm(B) positive Streptococcus pneumoniae isolates by broth microdilution method; format: functional
In short: (§1)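 Broth microdilution MICs per CLSI guidelines. Agents tested were penicillin G, cefotaxime, erythromycin, clindamycin, telithromycin, tetracycline and levofloxacin. Plates were incubated at 35°C in ambient air. S. pneumoniae ATCC 49619 served as the reference strain in each run.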

Streptococcus pneumoniae [2] = assay: Antibacterial activity against mef-positive Streptococcus pneumoniae isolates by broth microdilution method; format: functional; in short: as §1
Streptococcus pneumoniae [3] = assay: Antibacterial activity against mef(E)-positive Streptococcus pneumoniae isolate Spain 9V-3 by broth microdilution method; format: functional; in short: as §1
Streptococcus pneumoniae [4] = assay: Antibacterial activity against erm(B) and mef(E)-positive Streptococcus pneumoniae isolate Sweden 15A-25 by broth microdilution method; format: functional
In short: (§2)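 MICs by broth microdilution following CLSI guidelines, incubated at 35°C in ambient air. S. pneumoniae ATCC 49619 served as reference strain in each run. CLSI breakpoints applied. Isolates typed for mef(A)/mef(E) by PCR and by MLST.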

Streptococcus pneumoniae [5] = assay: Antibacterial activity against erm(B) and mef(E)-positive Streptococcus pneumoniae isolate Spain 6B by broth microdilution method; format: functional; in short: as §2
Streptococcus pneumoniae [6] = assay: Antibacterial activity against mef-positive Streptococcus pneumoniae isolates assessed as resistance incidence by broth microdilution method; format: functional
In short: (§3)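 Clinical isolates were tested by CLSI broth microdilution against penicillin G, cefotaxime, erythromycin, clindamycin, telithromycin, tetracycline and levofloxacin, incubated at 35°C in ambient air, with ATCC 49619 as the control in each run. Isolates were classed as resistant using CLSI breakpoints.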

Streptococcus pneumoniae [7] = assay: Antibacterial activity against mef and erm(B) positive Streptococcus pneumoniae isolates assessed as resistance incidence by broth microdilution method; format: functional; in short: as §3
Streptococcus pneumoniae [8] = assay: Antibacterial activity against erm(B) and mef(E)-positive Streptococcus pneumoniae isolate CC-6B by broth microdilution method

Work on `CO/N=C(\C(=O)N[C@@H]1C(=O)N2C(C(=O)O)=C(COC(C)=O)CS[C@H]12)c1csc(N)n1` [CEFOTAXIME] yielded an MIC50 (Streptococcus pneumoniae [1]) of 0.5 µg/mL (≈ 1.1 µM), an MIC90 (Streptococcus pneumoniae [1]) of 2 µg/mL (≈ 4.39 µM) and an MIC50 (Streptococcus pneumoniae [2]) of 0.01 µg/mL (≈ 0.022 µM). The MIC90 (Streptococcus pneumoniae [2]) was 0.25 µg/mL (≈ 0.549 µM), the MIC (Streptococcus pneumoniae [3]) was 0.06 µg/mL (≈ 0.132 µM) and the MIC (Streptococcus pneumoniae [4]) was 0.06 µg/mL (≈ 0.132 µM). It also gave an MIC (Streptococcus pneumoniae [5]) of 1 µg/mL (≈ 2.2 µM), an Activity (Streptococcus pneumoniae [6]) of 17.7% and an Activity (Streptococcus pneumoniae [7]) of 4.4%. It also gave an MIC (Streptococcus pneumoniae [8]) of 0.12 µg/mL (≈ 0.263 µM).

For `CCC[C@@H]1C[C@@H](C(=O)N[C@@H]([C@H]2O[C@H](SC)[C@H](O)[C@@H](O)[C@H]2O)[C@H](C)Cl)N(C)C1` [CLINDAMYCIN], the MIC50 (Streptococcus pneumoniae [1]) was 64 µg/mL (≈ 151 µM), the MIC90 (Streptococcus pneumoniae [1]) was greater than 64 µg/mL and the MIC50 (Streptococcus pneumoniae [2]) was 0.03 µg/mL (≈ 0.0706 µM). The MIC90 (Streptococcus pneumoniae [2]) was 0.25 µg/mL (≈ 0.588 µM), the MIC (Streptococcus pneumoniae [3]) was 0.03 µg/mL (≈ 0.0706 µM) and the MIC (Streptococcus pneumoniae [4]) was no less than 64 µg/mL. For the same compound, the MIC (Streptococcus pneumoniae [5]) was no less than 64 µg/mL, the Activity (Streptococcus pneumoniae [6]) was 0% and the Activity (Streptococcus pneumoniae [7]) was 62.2%. For the same compound, the MIC (Streptococcus pneumoniae [8]) was 32 µg/mL (≈ 75.3 µM).

`CC[C@H]1OC(=O)[C@H](C)[C@@H](O[C@H]2C[C@@](C)(OC)[C@@H](O)[C@H](C)O2)[C@H](C)[C@@H](O[C@@H]2O[C@H](C)C[C@H](N(C)C)[C@H]2O)[C@](C)(O)C[C@@H](C)C(=O)[C@H](C)[C@@H](O)[C@]1(C)O` [ERYTHROMYCIN] gave an MIC50 (Streptococcus pneumoniae [1]) of 64 µg/mL (≈ 87.2 µM), an MIC90 (Streptococcus pneumoniae [1]) greater than 64 µg/mL and an MIC50 (Streptococcus pneumoniae [2]) of 4 µg/mL (≈ 5.45 µM). It also gave an MIC90 (Streptococcus pneumoniae [2]) of 16 µg/mL (≈ 21.8 µM), an MIC (Streptococcus pneumoniae [3]) of 0.5 µg/mL (≈ 0.681 µM) and an MIC (Streptococcus pneumoniae [4]) of no less than 64 µg/mL. It also gave an MIC (Streptococcus pneumoniae [5]) of no less than 64 µg/mL and an MIC (Streptococcus pneumoniae [8]) of 32 µg/mL (≈ 43.6 µM).

Work on `C[C@H]1COc2c(N3CCN(C)CC3)c(F)cc3c(=O)c(C(=O)O)cn1c23.C[C@H]1COc2c(N3CCN(C)CC3)c(F)cc3c(=O)c(C(=O)O)cn1c23.O` [LEVOFLOXACIN] yielded an MIC50 (Streptococcus pneumoniae [1]) of 1 µg/mL, an MIC90 (Streptococcus pneumoniae [1]) of 1 µg/mL and an MIC50 (Streptococcus pneumoniae [2]) of 1 µg/mL. For the same compound, the MIC90 (Streptococcus pneumoniae [2]) was 1 µg/mL.

In the case of `CC1(C)S[C@@H]2[C@H](NC(=O)Cc3ccccc3)C(=O)N2[C@H]1C(=O)O` [PENICILLIN G], the MIC50 (Streptococcus pneumoniae [1]) is reported as 1 µg/mL (≈ 2.99 µM), the MIC90 (Streptococcus pneumoniae [1]) is reported as 4 µg/mL (≈ 12 µM) and the MIC50 (Streptococcus pneumoniae [2]) is reported as 0.03 µg/mL (≈ 0.0897 µM). For the same compound, the MIC90 (Streptococcus pneumoniae [2]) was 1 µg/mL (≈ 2.99 µM), the MIC (Streptococcus pneumoniae [3]) was 0.12 µg/mL (≈ 0.359 µM) and the MIC (Streptococcus pneumoniae [4]) was 0.12 µg/mL (≈ 0.359 µM). The MIC (Streptococcus pneumoniae [5]) was 4 µg/mL (≈ 12 µM), the Activity (Streptococcus pneumoniae [6]) was 35.5% and the Activity (Streptococcus pneumoniae [7]) was 46.7%. It also gave an MIC (Streptococcus pneumoniae [8]) of 0.12 µg/mL (≈ 0.359 µM).

In the case of `CC[C@H]1OC(=O)[C@H](C)C(=O)[C@H](C)[C@@H](O[C@@H]2O[C@H](C)C[C@H](N(C)C)[C@H]2O)[C@](C)(OC)C[C@@H](C)C(=O)[C@H](C)[C@H]2N(CCCCn3cnc(-c4cccnc4)c3)C(=O)O[C@]12C` [TELITHROMYCIN], the MIC50 (Streptococcus pneumoniae [1]) is reported as 0.06 µg/mL (≈ 0.0739 µM), the MIC90 (Streptococcus pneumoniae [1]) is reported as 0.25 µg/mL (≈ 0.308 µM) and the MIC50 (Streptococcus pneumoniae [2]) is reported as 0.12 µg/mL (≈ 0.148 µM). It also gave an MIC90 (Streptococcus pneumoniae [2]) of 0.5 µg/mL (≈ 0.616 µM), an MIC (Streptococcus pneumoniae [3]) of 0.05 µg/mL (≈ 0.0616 µM) and an MIC (Streptococcus pneumoniae [4]) of 0.008 µg/mL (≈ 0.00985 µM). The MIC (Streptococcus pneumoniae [5]) was 0.08 µg/mL (≈ 0.0985 µM) and the MIC (Streptococcus pneumoniae [8]) was less than 0.01 µg/mL.

`CN(C)[C@@H]1C(O)=C(C(N)=O)C(=O)[C@@]2(O)C(O)=C3C(=O)c4c(O)cccc4[C@@](C)(O)[C@H]3C[C@@H]12` [TETRACYCLINE] showed an MIC50 (Streptococcus pneumoniae [1]) of 16 µg/mL (≈ 36 µM), an MIC90 (Streptococcus pneumoniae [1]) greater than 32 µg/mL and an MIC50 (Streptococcus pneumoniae [2]) of 1 µg/mL (≈ 2.25 µM). It also gave an MIC90 (Streptococcus pneumoniae [2]) of 4 µg/mL (≈ 9 µM), an MIC (Streptococcus pneumoniae [3]) of 0.5 µg/mL (≈ 1.13 µM) and an MIC (Streptococcus pneumoniae [4]) of no less than 64 µg/mL. For the same compound, the MIC (Streptococcus pneumoniae [5]) was no less than 64 µg/mL, the Activity (Streptococcus pneumoniae [6]) was 13.3% and the Activity (Streptococcus pneumoniae [7]) was 55.5%. It also gave an MIC (Streptococcus pneumoniae [8]) of 4 µg/mL (≈ 9 µM).
